This passage reports IC50 and Ratio results from ChEMBL document CHEMBL1131564, “Potent and selective ligands for the dopamine transporter (DAT): structure-activity relationship studies of novel 4-[2-(diphenylmethoxy)ethyl]-1-(3-phenylpropyl)piperidine analogues” (J Med Chem, 1998).

Test [1] concerns the target Sodium-dependent serotonin transporter (Rattus norvegicus, UniProt P31652). Description: Inhibitory activity against serotonin transporter (SERT) labeled with [3H]-citalopram in rat brain striatal membrane. The format is cell membranes.
For test [2], the target named is Sodium-dependent dopamine transporter (Rattus norvegicus, UniProt P23977). Description: Inhibitory activity against dopamine transporter (DAT) labeled with [3H]WIN-35428 in rat brain striatal membrane. Format: cell membranes.
Chain of Sodium-dependent dopamine transporter (P23977 whole entry): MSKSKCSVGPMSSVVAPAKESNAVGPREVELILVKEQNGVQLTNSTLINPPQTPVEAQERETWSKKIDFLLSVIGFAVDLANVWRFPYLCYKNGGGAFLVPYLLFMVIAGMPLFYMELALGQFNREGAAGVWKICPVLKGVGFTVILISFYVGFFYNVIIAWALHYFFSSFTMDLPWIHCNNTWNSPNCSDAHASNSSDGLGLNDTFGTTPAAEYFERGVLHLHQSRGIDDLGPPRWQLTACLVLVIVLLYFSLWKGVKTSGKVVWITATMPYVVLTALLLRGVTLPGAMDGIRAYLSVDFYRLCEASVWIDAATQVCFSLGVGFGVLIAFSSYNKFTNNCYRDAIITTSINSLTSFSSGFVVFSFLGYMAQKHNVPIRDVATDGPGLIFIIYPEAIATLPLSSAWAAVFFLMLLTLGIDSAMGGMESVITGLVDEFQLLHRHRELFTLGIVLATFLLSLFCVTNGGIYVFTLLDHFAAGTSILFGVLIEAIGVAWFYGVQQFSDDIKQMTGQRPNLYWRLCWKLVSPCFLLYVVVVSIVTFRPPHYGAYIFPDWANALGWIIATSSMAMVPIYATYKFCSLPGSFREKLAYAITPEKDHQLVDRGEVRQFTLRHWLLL
Test [3] deals with Monoamine transporters; serotonin & dopamine. Description: Ratio between the IC50 values of SERT and DAT. Format: protein assay. The procedure, abridged: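 Selectivity ratio: SERT IC50 ([3H]citalopram) divided by DAT IC50 ([3H]WIN 35,428). Both IC50s come from binding in male Sprague–Dawley rat striatal membranes under identical conditions, each by nonlinear curve fitting of at least five concentrations, three independent experiments in triplicate.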

Molecules are shown by their SMILES.

Chain of Sodium-dependent serotonin transporter (P31652 whole entry): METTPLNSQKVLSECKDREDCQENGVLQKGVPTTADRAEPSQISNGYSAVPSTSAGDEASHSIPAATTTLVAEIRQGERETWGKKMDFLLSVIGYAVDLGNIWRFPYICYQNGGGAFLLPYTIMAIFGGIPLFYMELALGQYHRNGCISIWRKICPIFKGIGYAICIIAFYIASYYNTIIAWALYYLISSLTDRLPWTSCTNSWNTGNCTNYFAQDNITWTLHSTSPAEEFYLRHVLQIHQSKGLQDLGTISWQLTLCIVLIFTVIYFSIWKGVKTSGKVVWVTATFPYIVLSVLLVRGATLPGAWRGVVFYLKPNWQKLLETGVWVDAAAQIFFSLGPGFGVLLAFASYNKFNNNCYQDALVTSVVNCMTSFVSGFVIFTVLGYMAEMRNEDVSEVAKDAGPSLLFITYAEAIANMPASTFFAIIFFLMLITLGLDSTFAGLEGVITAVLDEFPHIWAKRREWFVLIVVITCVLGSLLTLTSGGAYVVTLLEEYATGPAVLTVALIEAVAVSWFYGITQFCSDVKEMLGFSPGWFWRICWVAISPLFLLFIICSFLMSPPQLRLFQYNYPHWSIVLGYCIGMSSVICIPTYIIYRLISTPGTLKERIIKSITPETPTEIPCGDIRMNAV

As a reminder, the IC50 is the point on the concentration scale where inhibition reaches its midpoint. A higher IC50 goes with weaker potency in that assay. For the compound `C(=Cc1ccccc1)CN1CCC(CCOC(c2ccccc2)c2ccccc2)CC1`, the IC50 in test [1] is 232 nM; in test [2], 10.1 nM. In test [3], the Ratio amounted to 22.9.
The corresponding values for `Fc1ccc(CCCN2CCC(CCOC(c3ccccc3)c3ccccc3)CC2)cc1` are 223 nM, 6.6 nM and 33.8.
Regarding `c1ccc(CCCN2CCC(CCOC(c3ccccc3)c3cccs3)CC2)cc1` (configuration not stated), the IC50 was found to be 180 nM in test [1] and 6 nM in test [2]. For the same compound, the Ratio in test [3] was found to be 30.
The corresponding values for `C(=Cc1cccs1)CN1CCC(CCOC(c2ccccc2)c2ccccc2)CC1` are 291 nM, 9.8 nM and 29.6.
Taken in the same sequence, the figures for `Fc1ccc(C(OCCC2CCN(CC=Cc3ccccc3)CC2)c2ccc(F)cc2)cc1` were 271 nM, 41.4 nM and 6.5.
Taken in the same sequence, the figures for `Fc1ccc(C=CCN2CCC(CCOC(c3ccccc3)c3ccccc3)CC2)cc1` were 205 nM, 10.8 nM and 19.
Regarding `Fc1ccc(C(OCCC2CCN(CCCc3ccccc3)CC2)c2cccs2)cc1` (configuration not stated), the concentration for half-maximal inhibition (IC50) in test [1] was determined as 85.7 nM; in test [2], 11.7 nM. Besides, the Ratio in test [3] worked out at 7.3.
Taken in the same sequence, the figures for `c1ccc(C(OCCC2CCN(CCCc3cccnc3)CC2)c2ccccc2)cc1` were 194 nM, 29.9 nM and 6.5.
The corresponding values for `Fc1ccc(C=CCN2CCC(CCOC(c3ccc(F)cc3)c3ccc(F)cc3)CC2)cc1` are 75.8 nM, 15.1 nM and 5.
